E-selectin induc = induces E-selectin expression in human endothelial cells; AID 686992; HUVEC E-selectin immunofluorescence imaging; normalized: neutral wells 0, TNF-alpha wells 100; activation, % at 7.58 µM; P16581; 0.37% of 260,000 active;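 active means mean E-selectin-positive cell signal at least 10% of the positive control, reached in at least 60% of replicates, without over 20% cell loss; inconclusive means no rule given, readout overlaps actives, possibly toxicity-flagged; inactive means the rest, including those meeting only one limit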
Target sequence (P16581 whole entry, looked up): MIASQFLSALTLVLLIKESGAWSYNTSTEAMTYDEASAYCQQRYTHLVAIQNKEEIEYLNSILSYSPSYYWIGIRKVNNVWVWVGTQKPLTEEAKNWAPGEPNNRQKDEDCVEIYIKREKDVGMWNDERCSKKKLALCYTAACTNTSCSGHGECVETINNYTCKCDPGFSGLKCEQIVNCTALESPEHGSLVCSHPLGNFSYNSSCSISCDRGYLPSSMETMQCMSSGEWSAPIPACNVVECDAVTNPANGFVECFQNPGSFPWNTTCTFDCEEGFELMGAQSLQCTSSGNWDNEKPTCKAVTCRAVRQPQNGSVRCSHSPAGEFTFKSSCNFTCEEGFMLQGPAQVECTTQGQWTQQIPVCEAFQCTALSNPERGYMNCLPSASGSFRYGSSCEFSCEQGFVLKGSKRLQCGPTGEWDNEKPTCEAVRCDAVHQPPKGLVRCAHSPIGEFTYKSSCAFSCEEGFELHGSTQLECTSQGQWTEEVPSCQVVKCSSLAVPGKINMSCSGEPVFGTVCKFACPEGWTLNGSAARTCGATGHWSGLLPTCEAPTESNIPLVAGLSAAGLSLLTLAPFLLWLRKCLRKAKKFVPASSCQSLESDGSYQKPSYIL
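Test system: HUVEC | Signal: Immunofluorescence imaging | Read-out: Percent E-selectin-positive cells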
Xi reactivation = activators of X-chromosome reactivation in mouse fibroblasts | 0.055% of 360,000 active | activation, % at 7.58 µM | XiGFP mouse fibroblasts, % GFP-positive cells imaging, 3 d; cells co-treated with 5-aza-dC sensitizer; scaled so ellipticine positive control = 100%;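 active means mean normalized replicate activation at least 10% and every replicate at or above 10%; inconclusive means only one of the two criteria met; inactive means mean below 10% and not all replicates reach 10%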;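 further: 0% = median of on-plate neutral control wells and 100% = ellipticine 6 µM median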
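Assay system – SV40-immortalized XiGFP fibroblast cells, line 68-5-11 · Buffer or medium – DMEM supplemented with 5-aza-dC as sensitizing agent · Dosing – one concentration, pinned · Benchmarks – positive control ellipticine, 6 µM final · Times – 3 days compound exposure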
Numbers without * were called inactive; ? = inconclusive; nt = no result shown. Shown is part of a subset that was picked to be rich in hits.

SMILES	E-selectin induc	Xi reactivation
CCNC(=O)[C@H]1[C@H](CO)[C@H]2Cn3c(ccc(-c4ccccc4)c3=O)[C@H]2N1Cc1ccccn1	-1	0
C[C@@H]1CN([C@H](C)CO)C(=O)Cc2cc(NS(=O)(=O)c3ccc(F)cc3)ccc2O[C@@H]1CN(C)S(=O)(=O)c1ccc(Cl)cc1	69*	0
C[C@@H]1CN([C@H](C)CO)C(=O)c2cccc(NC(=O)Nc3ccccc3)c2O[C@H]1CN(C)Cc1ccncc1	0	0
CCCC(=O)Nc1ccc2c(c1)C(=O)N(C)C[C@@H](OC)[C@H](C)CN(Cc1cc(-c3ccccc3)on1)[C@H](C)CO2	0	0
C[C@@H]1CN([C@H](C)CO)C(=O)c2cccc(NC(=O)c3ccncc3)c2O[C@@H]1CN(C)C(=O)NC1CCCCC1	nt	0
C[C@H](CO)N1C[C@H](C)[C@@H](CN(C)Cc2ccc(Cl)c(Cl)c2)Oc2c(NC(=O)CCCCCC(=O)Nc3ccccc3N)cccc2C1=O	324*	-1
C=CCn1c(SCC(C)=O)nc2sc3c(c2c1=O)CCC3	0	0
C[C@@H]1CN([C@H](C)CO)S(=O)(=O)c2ccc(-c3cccnc3)cc2O[C@H]1CN(C)Cc1cccnc1	0	-1
C[C@H](CO)N1C[C@H](C)[C@H](CN(C)C(=O)c2ccccc2F)Oc2ncc(-c3cncnc3)cc2C1=O	0	-1
COc1cc(C2c3[nH]c4ccccc4c3C[C@H]3C(=O)N(CCO)CC(=O)N23)cc(OC)c1OC (some centres undefined)	0	0
C[C@@H]1CN([C@H](C)CO)C(=O)c2cc(NC(=O)Cn3cnnn3)ccc2O[C@@H]1CN(C)S(=O)(=O)c1ccccc1	60*	0
COc1ccc(CN(C)C[C@H]2Oc3ccc(NC(=O)c4ccncc4)cc3C(=O)N([C@@H](C)CO)C[C@@H]2C)cc1	11	0
CCCNC(=O)N1C[C@@H](O)COC[C@H]2O[C@@H](CC(=O)NCc3ccc(Cl)c(Cl)c3)CC[C@@H]21	0	0
N#C/C(=C/c1ccc(-c2ccc(S(N)(=O)=O)cc2)o1)C(=O)Nc1ccccc1	nt	0
CC1(C)Cc2ccccc2-c2nc3n(c(=O)c21)CCCS3	nt	0
Cc1noc(C)c1S(=O)(=O)N(C)C[C@H]1Oc2ccc(NC(=O)Nc3ccc(F)cc3)cc2CC(=O)N([C@@H](C)CO)C[C@H]1C	-3	0
CCN1CCc2c(sc(NC(=O)c3ccc(S(=O)(=O)N(CC)c4ccccc4)cc3)c2C(N)=O)C1	0	73*
CSc1ccccc1C(=O)N1CCN(c2cccc(Cl)c2)CC1	nt	0
C[C@H]1CN([C@@H](C)CO)C(=O)Cc2cc(NC(=O)Nc3ccc(F)cc3)ccc2O[C@@H]1CN(C)Cc1ccc(Oc2ccccc2)cc1	0	0
NC(=O)C1CCN(c2nc(-c3ccccc3F)cs2)CC1	2	0
COc1ccccc1N(C)c1cc2c(c3c1ccn3C)C1CCC2C1 (centres undefined)	0	12*
C=CCn1c(SCC(=O)N(CC)C2CCS(=O)(=O)C2)nc2sc3c(c2c1=O)CCC3 (centres undefined)	1	137*
COc1cc(CN2CC3(CN(C)C3)c3c([nH]c4cc(OC)ccc34)[C@@H]2CO)cc(OC)c1	0	0
O=C(COC(=O)c1ccc(-c2ccc([N+](=O)[O-])cc2)o1)NC(=O)NC12CC3CC(CC(C3)C1)C2	149*	0
CN(C)C(=O)[C@H]1[C@H](CO)[C@H]2Cn3c(ccc(C4=CCCCC4)c3=O)[C@@H]1N2Cc1ccncc1	0	0
SMILES	E-selectin induc	Xi reactivation
CC(C)CCNC(=O)c1cn(C)c2ccc(S(=O)(=O)N3CCCC3)cc2c1=O	37*	0
c1ccc(-c2cn3nc(-c4ccccc4)c(-c4ccccc4)nc3n2)cc1	1	nt
COc1ccc(NC(=O)N(C)C[C@H]2OCCCC[C@@H](C)Oc3ccc(NS(=O)(=O)c4cn(C)cn4)cc3C(=O)N([C@@H](C)CO)C[C@H]2C)cc1	0	0
C[C@H]1CN([C@@H](C)CO)C(=O)c2cc(NC(=O)CCCN(C)C)ccc2O[C@H]1CN(C)Cc1ccc(C(F)(F)F)cc1	42*	0
Cc1ccc(C)c(S(=O)(=O)N2CCCCC2CCNC(=O)C(=O)NCCc2ccco2)c1 (centres undefined)	62*	0
CC(C)NC(=O)N(C)C[C@@H]1Oc2ncc(-c3ccccc3F)cc2C(=O)N([C@@H](C)CO)C[C@H]1C	0	1
O=C(C[C@H]1CC[C@@H]2[C@H](COC[C@@H](O)CN2Cc2ccc(Cl)cc2)O1)NCc1cccc(F)c1	0	0
O=C(C1CCCC1)N1CC[C@@H]2[C@H](CO)Nc3ccc(C4=CCCCC4)cc3[C@@H]21	50*	0
COCC(=O)Nc1ccc2c(c1)[C@H]1C[C@H](CC(=O)NCc3ccccc3)O[C@H](CO)[C@H]1O2	-1	0
CCOc1ccc(NS(=O)(=O)c2ccc3c(c2)CCN3C(C)=O)cc1	0	0
CCCN1C[C@@H](C)[C@@H](OC)CN(C)C(=O)c2cc(NC(=O)CC)ccc2OC[C@H]1C	0	0
C[C@@H]1CN([C@H](C)CO)C(=O)c2cc(NC(=O)Nc3cccc4ccccc34)ccc2O[C@@H]1CN(C)S(=O)(=O)c1ccc(Cl)cc1	11	0
C[C@@H]1CN([C@H](C)CO)C(=O)Cc2cc(NS(=O)(=O)c3ccccc3)ccc2O[C@H]1CN(C)Cc1ccc(C(F)(F)F)cc1	2	0
COC(=O)c1ccc(CNC(=O)c2ccc(OC)c(S(=O)(=O)NC3CCCC3)c2)cc1	99*	0
CN1c2ccc(C#Cc3cccnc3)cc2[C@@H]2[C@@H](CCN2C(=O)C2CCCC2)[C@@H]1CO	0	0
C[C@@H]1CN([C@@H](C)CO)C(=O)c2cc(NC(=O)Cn3cnnn3)ccc2O[C@@H]1CN(C)Cc1ccc(Oc2ccccc2)cc1	52*	0
CNC[C@@H]1Oc2c(NC(=O)Nc3ccc(F)cc3)cccc2C(=O)N([C@H](C)CO)C[C@H]1C	131*	-1
CCC(=O)N(C)C[C@@H]1Oc2cc(C3=CCCCC3)ccc2S(=O)(=O)N([C@H](C)CO)C[C@H]1C	-1	1
O=C(Nc1ccc2c(c1)[C@@H]1C[C@H](CC(=O)N3CCOCC3)O[C@H](CO)[C@@H]1O2)C1CCC1	1	0
COc1cc(NC(=S)NCc2cccnc2)cc(OC)c1	nt	0
COc1ccc(NC(=O)Nc2ccc3c(c2)C(=O)N([C@H](C)CO)C[C@H](C)[C@@H](CN(C)Cc2ccncc2)O3)cc1	170*	0
Cc1[nH]c2ccccc2c1/C=N/NC(=O)c1cccc([N+](=O)[O-])c1	57*	0
COC(=O)N/N=C/c1cn(Cc2ccccc2F)c2ccccc12	3	0
COc1ccc(S(=O)(=O)Nc2ccc3c(c2)CC(=O)N([C@@H](C)CO)C[C@@H](C)[C@@H](CN(C)C(=O)NC2CCCCC2)O3)cc1	74*	0

Screens deposited in PubChem by Broad Institute.
